Screening results (PubChem BioAssay)
ADAM17 inh – ADAM17 inhibition, QFRET primary screen; actives 0.83% (n = 370,000); recombinant ADAM17, EDANS/DABCYL FRET peptide cleavage; AID 720648; P78536; inhibition, % at 6.95 µM;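 active means inhibition above the mean of compounds lying between control limits plus 3 SD, set per campaign, cut at about 8.5% in these data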
Tb MetRS inh – blocks T. brucei methionyl-tRNA synthetase activity; purified T. brucei MetRS, ATP depletion, Kinase-Glo luminescence; AID 624268; inhibition, % at 11.9 µM; actives 0.4% (n = 360,000);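 active means inhibition above a per-plate cutoff of the control wells' mean inhibition plus 3 SD, cut at about 5.5% in these data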
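assay system = parasite MetRS enzyme | timing = 15 min preincubation, 2 h reaction, all 25 °C | evaluation = percent inhibition relative to median high and low control wells | medium = HEPES buffer containing pyrophosphatase, BSA, spermine, DTT | compound = single dose, 11.9 µM final nominal, 0.9% final DMSO | detection = Kinase-Glo luminescence, ATP depletion format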
PLCb3 inh – blocks human PLC-beta3 enzyme activity; Purified PLC-beta3, fluorogenic substrate, fluorescence; inhibition, % at 12.2 µM; actives 0.18% (n = 370,000); AID 720704; in the data active means inhibition above about 11%
PLC-gamma1 inh – blocks human PLC-gamma1 enzyme activity; inhibition, % at 12.2 µM; purified PLC-gamma1, fluorogenic substrate, fluorescence; actives 0.84% (n = 370,000); AID 720700; P19174; in the data active means inhibition above about 9.5%
ADAM10 inh – ADAM10 inhibition, QFRET primary screen | AID 720582 | recombinant ADAM10, EDANS/DABCYL FRET peptide cleavage, 3 h | inhibition, % at 7 µM | actives 0.62% (n = 370,000);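 active means inhibition above a per-campaign cutoff equal to the mean of compounds falling between control-based bounds plus 3 SD, cut at about 20% in these data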
Tb MetRS conf – Trypanosoma brucei MetRS inhibition confirmed; shares compounds with Tb MetRS inh; T. brucei MetRS enzyme, luminescence (ATP depletion); inhibition, % at 11.9 µM; actives 93% (n = 1,400); AID 624412; in the data active means inhibition above about 7%
Jurkat tox – counter-screen for T. brucei MetRS inhibitors: Jurkat cell cytotoxicity. actives 12% (n = 1,400). inhibition, % at 8.3 µM. shares compounds with Tb MetRS inh. Jurkat cells viability, ATP luminescence; in the data active means inhibition above about 15%
TbMetRS FP orth – orthogonal test for Trypanosoma brucei MetRS inhibitors; shares compounds with Tb MetRS inh; purified T. brucei MetRS, fluorescence polarization; inhibition, % at 11.9 µM; actives 44% (n = 1,400); AID 651607; in the data active means inhibition above about 17%
Of the large screens only hits and unclear results are named; the others gave an inactive call (follow-up assays come after a bar, where shown). An excerpt weighted towards active compounds, which were near 2.3% of everything screened.

O=C(O)c1ccc(S(=O)(=O)/N=C2\C=C(Nc3ccccc3F)C(=O)c3ccccc32)cc1	Tb MetRS inh 9.2, PLC-gamma1 inh 20.2 | Tb MetRS conf 14.7 | Jurkat tox 90.6 | TbMetRS FP orth inactive
Cc1[nH]c2ccc(Cl)cc2c(=O)c1CN1CCCC1	Tb MetRS inh 45.5 | Tb MetRS conf 48.3 | Jurkat tox inactive | TbMetRS FP orth 28.3
O=C(Nc1ccc(F)cc1)C(CCc1ccccc1)N1CCN(c2ccncc2)CC1 (configuration not stated)	none
Fc1ccc2nc(-c3ccc(CN4CCC(c5nc6ccccc6[nH]5)CC4)cc3)c(-c3ccccc3)nc2c1	none (no result: Tb MetRS inh)
c1ccc2c(CCNc3ncnc4nc[nH]c34)cccc2c1	Tb MetRS inh 42.5 | Tb MetRS conf 58.0 | Jurkat tox inactive | TbMetRS FP orth 34.8
COc1ccc(C(CNC(=O)Cc2cccs2)N(C)C)cc1 (configuration not stated)	none
CCOC(=O)c1c(C)[nH]c(C(=O)COC(=O)c2oc3ccc(OC)cc3c2C)c1C	none
CC1(C(=O)NS(=O)(=O)c2cccc(F)c2)CCN1C(=O)c1cccc(F)c1 (configuration not stated)	none
COc1ccccc1NC(=O)CSc1nc2ccccc2cc1Cc1ccccc1	none
O=C(NCc1nc2ccccc2[nH]1)C1=C[C@H](c2ccccc2)C[C@H](OCc2ccc(CO)cc2)O1	Tb MetRS inh 31 | Tb MetRS conf 75 | Jurkat tox inactive | TbMetRS FP orth 38
Cc1nn(CC(=O)NCCc2ccc(Cl)cc2Cl)c(C)c1[N+](=O)[O-]	Tb MetRS inh 16 | Tb MetRS conf 33 | Jurkat tox inactive | TbMetRS FP orth inactive
CCOC(=O)c1csc(-c2ccc(OC)c(OC)c2)n1	none
CC(CCc1ccccc1)NC(=O)COC(=O)C12CC3CC(CC(Br)(C3)C1)C2 (configuration not stated)	none
CC(C)(C)[C@H]1C=C(C(=O)NCc2nc3ccccc3[nH]2)O[C@@H](OCc2ccc(CO)cc2)C1	Tb MetRS inh 62 | Tb MetRS conf 87 | Jurkat tox inactive | TbMetRS FP orth 61
Cc1ccc(NC(=O)/C(C#N)=C/c2cc(C)n(-c3ccc(N4CCOCC4)c([N+](=O)[O-])c3)c2C)c(C)c1	none
Cc1ccc(CS(=O)Cc2ccc(C(=O)N3CCN(c4ccccc4)CC3)o2)cc1 (configuration not stated)	none
NS(=O)(=O)c1cccc(NC(=O)CSc2nc3ccccc3[nH]2)c1	Tb MetRS inh 7.8 | Tb MetRS conf 16.0 | Jurkat tox inactive | TbMetRS FP orth inactive
O=C(NCc1nc2ccccc2[nH]1)C1=C[C@@H](c2ccccc2)C[C@@H](OCc2ccc(CO)cc2)O1	Tb MetRS inh 77 | Tb MetRS conf 104 | Jurkat tox inactive | TbMetRS FP orth 84
CCOC(=O)c1ccc2c(c1)NCc1cccc(OC)c1O2	Tb MetRS inh 5.8 | Tb MetRS conf 11 | Jurkat tox inactive | TbMetRS FP orth inactive
Cc1[nH]c2ccc(Br)cc2c(=O)c1CN1CCCCCC1	Tb MetRS inh 60.2 | Tb MetRS conf 82.2 | Jurkat tox inactive | TbMetRS FP orth 51.6
Cc1ccc(Cn2nnnc2CN2CCC(c3nc4ccc(Cl)cc4[nH]3)CC2)cc1	Tb MetRS inh 21 | Tb MetRS conf 36 | Jurkat tox 43 | TbMetRS FP orth inactive
COc1ccc(OCC(O)Cn2cnc(-c3ccc(Br)cc3)c2)cc1 (configuration not stated)	Tb MetRS inh 14 | Tb MetRS conf 22 | Jurkat tox inactive | TbMetRS FP orth inactive
CCCCn1c(SCCN2CCCCC2)nc2c1c(=O)n(C)c(=O)n2C	none
C=CCNC(=S)NNC(=O)COc1ccc2cc(Br)ccc2c1	Tb MetRS inh 19 | Tb MetRS conf 46 | Jurkat tox inactive | TbMetRS FP orth 24
CC(=O)Nc1ccc(C(=O)CN2C(=O)NC3(CCOc4ccccc43)C2=O)c(F)c1 (configuration not stated)	none
Cc1ccc(C(O)c2ncc(-c3ccc(Cl)cc3)[nH]2)cc1 (configuration not stated)	none
COc1ccccc1-c1csc(C(NC(C)=O)c2cccc(F)c2)n1 (configuration not stated)	none
COc1ccccc1-c1cnc(C(O)c2ccc(SC)cc2)[nH]1 (configuration not stated)	none
Cn1c(=O)c2ncn(CC(=O)Nc3nc(-c4ccc(Cl)cc4)cs3)c2n(C)c1=O	none
Cc1ccc(NC(=O)c2ncn(CCCN3CCN(Cc4cccc5ccccc45)CC3)n2)cc1C	none
O=C(CSc1nc2ccccc2[nH]1)NCc1ccc2c(c1)OCO2	Tb MetRS inh 28.4 | Tb MetRS conf 43.0 | Jurkat tox inactive | TbMetRS FP orth 19.7
Cc1ccccc1NC(=O)NC1(C(=O)NCc2ccco2)CCCCC1	none
C/C(=N\Nc1nc2ccccc2[nH]1)c1ccc2c(c1)OCO2	Tb MetRS inh 7.3 | Tb MetRS conf 8.8 | Jurkat tox inactive | TbMetRS FP orth 18.2
CCn1c(SCC(=O)c2[nH]c(C)c(C(C)=O)c2C)nnc1-c1ccccc1	none
Clc1ccc(CCNc2ncnc3nc[nH]c23)cc1	Tb MetRS inh 11.1 | Tb MetRS conf 17.1 | Jurkat tox 26.7 | TbMetRS FP orth inactive
CC(C)=CC(=O)Nc1ccc(Cl)cc1	none
O=C(CSc1nnc(-c2cccnc2)n1-c1ccc(Cl)cc1)Nc1ccccc1-c1ccccc1	none (no result: Tb MetRS inh)
CCC(C)N(C(=O)CNc1nnnn1-c1ccccc1)C(C)CC (configuration not stated)	none (no result: Tb MetRS inh)
CC(C)C1CC(=O)NC(SCC(=O)Nc2ccc(Br)cc2)=C1C#N (configuration not stated)	Tb MetRS inh 11.9 | Tb MetRS conf 18.2 | Jurkat tox inactive | TbMetRS FP orth inactive
COc1ccccc1CNC(=O)c1cc(-c2ccccc2C)n(CC2CC(c3cccc([N+](=O)[O-])c3)=NO2)n1 (configuration not stated)	none
CN(C)c1cc(-c2cccc(C(F)(F)F)c2)oc(=O)c1Cl	none
COc1ccc(OCCCC(=O)Nc2ccc(N3CCOCC3)cc2)cc1	none
Nc1nc(-c2ccco2)nn1C(=O)c1ccccc1	none
O=C(CCCSc1nc2ccccc2[nH]1)N1CCN(c2ccc([N+](=O)[O-])cc2)CC1	Tb MetRS inh 9.2 | Tb MetRS conf 55 | Jurkat tox inactive | TbMetRS FP orth inactive
CS(=O)(=O)c1ccc(C(=O)NC2CCCc3ccccc32)cc1 (configuration not stated)	none (no result: ADAM17 inh, PLCb3 inh, PLC-gamma1 inh, ADAM10 inh)
CC(=O)Nc1ccc(N=Nc2ccccc2)cc1[N+](=O)[O-]	none
O=C(Cn1cnnn1)NCCc1ccc(Cl)cc1Cl	Tb MetRS inh 9.4 | Tb MetRS conf 18 | Jurkat tox inactive | TbMetRS FP orth inactive
O=C(CCc1nc2ccccc2[nH]1)NCc1ccc2c(c1)OCO2	Tb MetRS inh 19.5 | Tb MetRS conf 36.4 | Jurkat tox inactive | TbMetRS FP orth inactive
